Assay results reported in ChEMBL document CHEMBL1123959, “Orally active hydroxamic acid inhibitors of leukotriene biosynthesis” (J Med Chem, 1988).

Legend:
[1] = target: T1, Polyunsaturated fatty acid 5-lipoxygenase (Rattus norvegicus, UniProt P12527); assay: In vitro inhibition of 5-lipoxygenase in RBL-1 cells; assay type: cell-based
T1 sequence (P12527 whole entry): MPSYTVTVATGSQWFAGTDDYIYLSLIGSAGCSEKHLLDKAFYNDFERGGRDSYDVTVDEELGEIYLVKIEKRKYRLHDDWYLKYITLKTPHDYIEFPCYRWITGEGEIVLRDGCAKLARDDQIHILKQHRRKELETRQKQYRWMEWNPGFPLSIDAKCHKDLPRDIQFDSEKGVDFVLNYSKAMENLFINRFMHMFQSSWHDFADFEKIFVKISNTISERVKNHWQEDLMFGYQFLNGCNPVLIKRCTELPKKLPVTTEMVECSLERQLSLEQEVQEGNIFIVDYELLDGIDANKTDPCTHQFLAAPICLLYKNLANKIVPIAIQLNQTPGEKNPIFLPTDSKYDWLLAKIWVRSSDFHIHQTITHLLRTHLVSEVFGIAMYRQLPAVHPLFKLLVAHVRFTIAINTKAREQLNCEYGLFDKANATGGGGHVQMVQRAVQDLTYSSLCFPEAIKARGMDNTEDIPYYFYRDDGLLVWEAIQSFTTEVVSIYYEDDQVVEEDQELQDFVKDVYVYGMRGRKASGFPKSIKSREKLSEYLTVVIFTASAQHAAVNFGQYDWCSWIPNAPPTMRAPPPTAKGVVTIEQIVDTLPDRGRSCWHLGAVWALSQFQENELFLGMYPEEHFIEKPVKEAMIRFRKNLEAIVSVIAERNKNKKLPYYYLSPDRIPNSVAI
Summary of the method: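 The enzyme was 5-lipoxygenase in the 2000g supernatant of RBL-1 cell homogenate. IC50 is reported with 95% confidence limits.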

[2] = test system: Rattus norvegicus; assay: Percentage inhibition of leukotriene biosynthesis in rat peritoneal anaphylaxis model at 100 mg/kg; assay type: functional
Summary of the method: (§1)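 Rats were primed ip with rabbit antibody to bovine serum albumin and challenged ip with BSA 3 h later. Inhibitors were given orally by gavage 1 h before challenge. Rats were killed 15 min after challenge, and peritoneal fluid leukotrienes were measured by radioimmunoassay. ED50 is given with 95% confidence limits. Percent inhibition at a fixed dose is the mean ± SEM (n = 8).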

[3] = test system: Rattus norvegicus; assay: Plasma concentration after 1 hr of peroral administration at 100 mg/kg was determined in rats; assay type: functional, organism-based; set-up: dose 100 mg/kg
Summary of the method: (§2)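 Rats received 100 mg/kg orally by gavage. Blood was drawn from a lateral tail vein at the set times, and plasma was separated by centrifugation. Proteins were precipitated with methanol, and compound was quantified by HPLC with UV detection at its absorbance maximum. Values are the average of two determinations ± range.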

[4] = test system: Rattus norvegicus; assay: Plasma concentration after 3h of peroral administration at 100 mg/kg was determined in rats; assay type: functional, organism-based; set-up: dose 100 mg/kg; summary of the method: as §2
[5] = test system: Rattus norvegicus; assay: Plasma concentration after 6 hr of peroral administration at 100 mg/kg was determined in rats; assay type: functional, organism-based; set-up: dose 100 mg/kg; summary of the method: as §2
[6] = species: Rattus norvegicus; assay: Effective dosage to inhibit leukotriene biosynthesis in rat peritoneal anaphylaxis model; assay type: functional; summary of the method: as §1

For `CCCCOc1ccc(C(C)C(=O)N(C)O)cc1` (stereo not drawn), the IC50 [1] was 780 nM, the inhibition in vivo at 100 mg/kg [2] was 62% and the Plasma concentration [3] was 58 µM. The Plasma concentration [4] was 7.3 µM and the Plasma concentration [5] was 3.2 µM.
`CC(=O)N(O)C(C)c1ccc2ccccc2c1` (stereo not drawn) gave an IC50 [1] of 540 nM, an ED50 [6] of 19 mg/kg and a Plasma concentration [3] of 91 µM. For the same compound, the Plasma concentration [4] was 26 µM and the Plasma concentration [5] was 33 µM.
For `CC(C(=O)N(C)O)c1ccc2ccccc2c1` (stereo not drawn), the IC50 [1] was 590 nM, the Plasma concentration [3] was 37 µM and the Plasma concentration [4] was 13 µM. The Plasma concentration [5] was 1.4 µM.
Compound `CC(C(=O)N(C)O)c1ccc(OCc2ccccc2)cc1` (stereo not drawn) has an ED50 [6] of 40 mg/kg, a Plasma concentration [3] of 8 µM and a Plasma concentration [4] of 5.8 µM. It also gave a Plasma concentration [5] of 3.8 µM.
For `CC(=O)N(O)C(C)c1ccc(OCc2ccccc2)cc1` (stereo not drawn), the IC50 [1] was 370 nM, the ED50 [6] was 8 mg/kg and the Plasma concentration [3] was 110 µM. It also gave a Plasma concentration [4] of 140 µM and a Plasma concentration [5] of 95 µM.
`CC(C)Cc1ccc(C(C)C(=O)N(C)O)cc1` (stereo not drawn) gave an IC50 [1] of 290 nM, an inhibition in vivo at 100 mg/kg [2] of 65% and a Plasma concentration [3] of under 9 µM. The Plasma concentration [4] was under 9 µM and the Plasma concentration [5] was under 9 µM.
With `CCCCOc1ccc(C(C)N(O)C(C)=O)cc1` (stereo not drawn) the IC50 [1] was 790 nM, the ED50 [6] was 17 mg/kg and the Plasma concentration [3] was 92 µM. For the same compound, the Plasma concentration [4] was 71 µM and the Plasma concentration [5] was 13 µM.
`CC(=O)N(O)C(C)c1ccc(CC(C)C)cc1` (stereo not drawn) gave an IC50 [1] of 420 nM, an ED50 [6] of 24 mg/kg and a Plasma concentration [3] of 21 µM. The Plasma concentration [4] was 10 µM and the Plasma concentration [5] was 5 µM.
